Columns and labels:
MCF7 [1] = assay: Antiproliferative activity against human MCF7 cells after 72 hrs relative to 1-alpha,25-(OH)2-D3; format: functional
Outline: (§1)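 MCF-7 breast cancer cells (ATCC) incubated 72 h with a range of concentrations of analogues, reference 1α,25-(OH)2-D3 or vehicle. Proliferation read as [3H]thymidine incorporation.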

[2] = molecular target: T1, Vitamin D-binding protein (Homo sapiens) (UniProt P02774); assay: Binding affinity to human DBP relative to 1-alpha,25-(OH)2-D3
T1 sequence (whole entry): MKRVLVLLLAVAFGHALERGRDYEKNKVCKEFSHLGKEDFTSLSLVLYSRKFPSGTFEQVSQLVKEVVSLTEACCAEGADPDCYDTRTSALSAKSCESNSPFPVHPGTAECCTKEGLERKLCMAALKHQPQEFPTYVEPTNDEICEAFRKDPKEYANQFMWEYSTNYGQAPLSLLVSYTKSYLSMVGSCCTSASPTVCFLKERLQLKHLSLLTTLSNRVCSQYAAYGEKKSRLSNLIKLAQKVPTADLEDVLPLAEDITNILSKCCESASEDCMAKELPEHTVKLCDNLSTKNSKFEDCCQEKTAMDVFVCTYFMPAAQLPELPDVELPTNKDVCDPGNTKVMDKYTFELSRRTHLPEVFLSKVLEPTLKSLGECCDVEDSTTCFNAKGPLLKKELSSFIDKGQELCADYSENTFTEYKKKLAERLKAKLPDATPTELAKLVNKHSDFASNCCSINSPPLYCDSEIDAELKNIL

MCF7 [3] = assay: Antiproliferative activity against human MCF7 cells at 1 uM after 72 hrs relative to 1-alpha,25-(OH)2-D3; format: functional; settings: MCF7, 72 h; outline: as §1
[4] = molecular target: T2, Vitamin D3 receptor (Sus scrofa) (UniProt A3RGC1); assay: Displacement of [3H]1-alpha,25-(OH)2-D3 from VDR in pig intestinal mucosa relative to 1-alpha,25-(OH)2-D3; format: tissue-based
T2 sequence (whole entry): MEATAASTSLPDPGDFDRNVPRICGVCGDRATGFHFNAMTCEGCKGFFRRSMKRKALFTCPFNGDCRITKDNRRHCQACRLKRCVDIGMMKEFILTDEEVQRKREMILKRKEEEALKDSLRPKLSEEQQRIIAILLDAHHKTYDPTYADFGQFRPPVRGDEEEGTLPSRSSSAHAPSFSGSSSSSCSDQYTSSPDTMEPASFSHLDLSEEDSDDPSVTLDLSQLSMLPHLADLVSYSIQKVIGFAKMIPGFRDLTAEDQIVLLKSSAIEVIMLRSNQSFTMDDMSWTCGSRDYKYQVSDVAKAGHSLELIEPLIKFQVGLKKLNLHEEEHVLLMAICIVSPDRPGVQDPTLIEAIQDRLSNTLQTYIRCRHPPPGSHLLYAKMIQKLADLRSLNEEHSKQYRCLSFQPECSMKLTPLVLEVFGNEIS
Outline: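 Competitive binding using high-speed supernatant of intestinal mucosa homogenates from normal pigs, competing against [3H]-1α,25-(OH)2-D3. Relative affinity taken from the concentration displacing 50% of tracer, with 1α,25-(OH)2-D3 set at 100%.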

Row | Compound | Activity (MCF7 [1]) [%] | Activity [2] [%] | inhibition at 1 µM (MCF7 [3]) [%] | Activity [4] [%]
1 | C[C@H](CCCC(C)(C)O)[C@H]1CC[C@H]2C(/C=C\C3=C[C@@H](O)[C@H](O)[C@H](O)C3)=CCC[C@]12C | 6 | 8 | 70 | 2
2 | C[C@H](CCCC(C)(C)O)[C@H]1CC[C@H]2C(/C=C\C3=C[C@H](O)[C@@H](O)[C@H](O)C3)=CCC[C@]12C | 0 | 2 | – | < 0.1
3 | C[C@H](CCCC(C)(C)O)[C@H]1CC[C@H]2C(/C=C\C3=C[C@@H](O)[C@@H](O)[C@@H](O)C3)=CCC[C@]12C | 0 | 7 | – | < 0.1
4 | C[C@H](CCCC(C)(C)O)[C@H]1CC[C@H]2C(/C=C\C3=C[C@@H](O)[C@@H](O)[C@H](O)C3)=CCC[C@]12C | 2 | 4 | – | 0.2

— ChEMBL document CHEMBL1147961, “Synthesis and biological evaluation of new 6-s-cis locked 1,2,25-trihydroxyprevitamin D3 analogues” (2007)
